Screens (PubChem)
FLuc inhib CS: firefly luciferase enzyme inhibitors, primary screen, artefact control for luciferase-based inhibitor screens, biochemical, luminescence, ATPLite | 1.5% of 200,000 active | 10 min | inhibition, % at 10 µM;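 active = inhibition above about 50% when tested at 10 µM, limit read from the data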
Target sequence (P08659 whole entry, looked up): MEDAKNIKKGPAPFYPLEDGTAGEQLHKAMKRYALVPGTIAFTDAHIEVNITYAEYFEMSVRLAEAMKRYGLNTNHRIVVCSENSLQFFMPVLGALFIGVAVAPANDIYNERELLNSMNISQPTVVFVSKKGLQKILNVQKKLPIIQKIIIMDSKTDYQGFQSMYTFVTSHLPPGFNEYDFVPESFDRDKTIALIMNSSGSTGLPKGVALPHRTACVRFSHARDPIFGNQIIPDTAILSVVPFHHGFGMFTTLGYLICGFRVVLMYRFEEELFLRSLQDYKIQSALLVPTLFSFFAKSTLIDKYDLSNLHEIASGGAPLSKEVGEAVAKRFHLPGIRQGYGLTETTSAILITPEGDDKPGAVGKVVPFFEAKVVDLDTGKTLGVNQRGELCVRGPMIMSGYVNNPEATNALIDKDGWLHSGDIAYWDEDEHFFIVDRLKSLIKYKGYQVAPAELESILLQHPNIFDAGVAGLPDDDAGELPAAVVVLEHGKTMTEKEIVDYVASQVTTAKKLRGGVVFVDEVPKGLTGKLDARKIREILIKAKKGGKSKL
PPC-1+TRAIL kill: compounds killing PPC-1 cancer cells with TRAIL present, primary screen, TRAIL potentiator project, ATPLite luminescence, uHTS | 0.41% of 220,000 active | cell killing (% activity), % at 4 µM or 5 µM | AID 1443, 2008 | PPC-1 cells + TRAIL, ATPLite viability luminescence;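 active = cell killing above 50% in the first pass at 4 µM, then a duplicate retest at 5 µM averaging 50% or more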;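 note: plate controls were cells with TRAIL plus DMSO for no effect and medium-only wells lacking cells for full effect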
C8 TRAIL sens: viability loss with TRAIL in NB7+C8 cells, primary screen, TRAIL sensitizer project, cell-based, ATPlite luminescence; inhibition (viability loss, TRAIL sensitization), % at 10 µM; 1% of 360,000 active; AID 624354, 2012;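 active = compounds causing at least 50% loss of cell viability in the single-dose screen, relative to plate controls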
FLuc stim CS: FLuc activators, initial screening, artefact control for FLuc-dependent activation tests, biochemical, ATPlite luminescence | 200,000 tested, under 10 active | activation factor at 10 µM | ATPlite luciferase biochemical, 10 min; 0 = ATP-free wells, 1 = DMSO control | AID 1027, 2008;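 active = luciferase activation factor, scaled between plate controls, of at least 2 with compound at 10 µM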
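System: Luciferase/luciferin detection reagent, cell-free biochemical luciferase assay | Medium: PBS buffer for ATP | Dosing: Test compounds dosed from 2 mM stocks in 100% DMSO | Timing: 10 min at ambient temperature | Signal: Luminescence measurement of luciferase light output | Evaluation: Luciferase activation, seen as luminescence increase over controls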
PPC1 cytotox: cytotoxicity in PPC-1 cells, confirmation, cytotoxicity control for TRAIL apoptosis potentiator project, cell-based, ATP content luminescence | AID 1447, 2008 | PPC-1 viability, ATPlite luminescence, overnight | 50% of 1,200 active | cytotoxicity, % at 5 µM | shares compounds with PPC-1+TRAIL kill;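 active = reconfirmed compounds whose average cytotoxicity reaches 50% or more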;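 note: 0% = DMSO-treated cells and 100% = wells holding medium but no cells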
The depositor's hits bear a star; . = not tested or not shown. The list is not random: actives were taken first. Their share in the collection is about 1.5%.

SMILES	FLuc inhib CS	PPC-1+TRAIL kill	C8 TRAIL sens	FLuc stim CS	PPC1 cytotox
O=C1CC(N2CCN(c3ccc(F)cc3)CC2)C(=O)N1Cc1ccc(N2CCCC2=O)cc1 (stereo unspecified)	-5.3	14.2	-1.2	1.1	19.5
CCSc1ccc(-c2ccc(C)cc2)nn1	87.7*	50.4*	57.0*	0.1	51.0*
COc1ccc(-c2cc3c(nn2)-c2ccccc2C3=O)cc1	93.8*	89.3*	87.0*	0.1	88.9*
Cn1c(C(=O)Nc2ccc3c(c2)OCCO3)cc2sccc21	81.4*	42.5	56.2*	0.2	40.3
Nc1c(N(CCC2=CCCCC2)C(=O)Cc2ccc(F)cc2)c(=O)[nH]c(=O)n1Cc1ccccc1	.	.	-14.9	.	.
O=C(NCc1ccccc1)C(CCc1ccccc1)n1c(=O)c(-c2ccccc2)nc2ccccc21 (stereo unspecified)	.	.	8.0	.	.
c1ccc2c(c1)CCN(c1nc3cc4c(cc3s1)OCCO4)C2	89.1*	84.4*	75.0*	0.1	84.4*
NC(c1csc(Nc2cnccn2)n1)c1ccccc1Cl (stereo unspecified)	.	.	-4.6	.	.
COc1ccc(C(=O)/C(=C/N(C)C)S(=O)(=O)c2ccccc2)cc1	0.9	-16.9	32.8	1	-44.5
CCCC(CNC(C)=O)(C1=CCCCC1)c1ccccc1 (stereo unspecified)	.	.	2.5	.	.
Cc1nn2cc(-c3ccccc3)nc2s1	47.4	21.4	27.8	0.5	.
CCCCCCCCCn1ccc(=N)cc1	.	-5.2	31.6	.	-9.1
c1ccc(-c2nn3c(Cn4nnc5ccccc54)nnc3s2)nc1	-3.7	11.2	17.2	1	.
Fc1ccccc1/C=N/Nc1nc(-c2ccccn2)nc2ccccc12	.	61.1*	.	.	45.6
CN(C)CCCNC(=O)/C(=C/c1ccc(-c2ccc([N+](=O)[O-])cc2)o1)NC(=O)c1ccccc1	.	.	3.3	.	.
COc1ccc(N/N=C(/N=Nc2nc(C)cc(=O)[nH]2)c2ccccc2)cc1	73.0*	61.3*	53.2*	0.3	57.6*
O=C(NCC1CCCO1)c1ccc2c(c1)C(=O)N(C1CCCCC1)C2=O (stereo unspecified)	-9.2	9.0	-6.7	1.1	-5.1
O=C1C(Cl)=C(NCCN2CCOCC2)C(=O)c2ccccc21	.	.	4.8	.	.
COc1cc2ccccc2cc1C(=O)OCC(=O)N1CCOCC1	1.4	-13.7	0.1	1	.
O=C1c2ccccc2-c2nnc(-c3ccccc3)cc21	81.2*	62.8*	74.8*	0.2	64.9*
CSc1ccccc1-c1nnc(-c2ccc(Cl)c(Cl)c2)o1	5.5	0.1	-4.5	0.9	.
COCC(C)n1c(C)cc(C(=O)COC(=O)c2ccc(N3CCCC3=O)cc2)c1C (stereo unspecified)	-2.3	-7.8	7.3	1	3.4
COc1ccccc1-c1oc2ccccc2c1C#CC1(O)CCCCC1	.	.	-1.0	.	.
CCCCN(C(=O)COc1ccc(F)cc1)c1c(N)n(CC(C)C)c(=O)[nH]c1=O	.	.	9.4	.	.
O=C(N=Nc1c(O)[nH]c2ccccc12)c1ccc2c(c1)OCO2	93.1*	91.5*	90.8*	0.1	90.9*
SMILES	FLuc inhib CS	PPC-1+TRAIL kill	C8 TRAIL sens	FLuc stim CS	PPC1 cytotox
Nc1c(-c2ccccc2)cnc2cc(-c3ccccc3)nn12	85.5*	52.9*	64.6*	0.1	59.8*
Cc1cccc(/C=N/Nc2nncc3ccccc23)c1	94.2*	77.1*	78.9*	0.1	77.0*
Cc1cc(N)n2nc(C)c(-c3ccc(Cl)cc3)c2n1	-5.7	16.6	-12.6	1.1	.
Cc1cnc(NC(=O)c2cc3c(s2)CCCC3)s1	93.0*	72.0*	92.5*	0.1	70.1*
CCc1nc2ccc(C(=O)NCCc3ccccn3)cn2c1N(C)Cc1ccc(N(C)C)cc1	.	.	-8.2	.	.
Cc1ccc(CNC(=O)C2(C)Oc3ccccc3NC2=O)cc1 (stereo unspecified)	-5.0	0.9	1.8	1.1	4.0
Nc1ncnc2c1ncn2[C@@H]1O[C@H](C(=O)N[C@H]2c3ccccc3C[C@H]2OC=O)[C@@H](O)[C@H]1O	.	.	-5.8	.	.
COc1ccc(/C(N)=N/OC(=O)c2cccs2)cc1OC	24.1	.	6.0	0.8	.
O=C(COc1ccc(Br)cc1F)Nc1nnc(C2CC2)s1	.	.	-4.9	.	.
Cc1ccc(S(=O)(=O)n2c(N)nc3ccccc32)cc1	.	.	0.8	.	.
Cc1ccc(Nc2nc(N)nc(CCl)n2)c(C)c1	.	92.0*	95.7*	.	91.9*
CN(C)S(=O)(=O)c1ccc(NC(=O)c2ccccn2)cc1	34.8	17.2	5.6	0.7	.
